Molecules are shown by their SMILES. Where only a bound is given, the exact number is not on record here.

13 compounds from ChEMBL document CHEMBL1140344, “New 2-arylpyrazolo[4,3-c]quinoline derivatives as potent and selective human A3 adenosine receptor antagonists” (J Med Chem, 2005) can be followed below.

Assay [1] deals with T1, Adenosine receptor A1 (Homo sapiens, UniProt P30542).
T1 sequence (P30542 whole entry): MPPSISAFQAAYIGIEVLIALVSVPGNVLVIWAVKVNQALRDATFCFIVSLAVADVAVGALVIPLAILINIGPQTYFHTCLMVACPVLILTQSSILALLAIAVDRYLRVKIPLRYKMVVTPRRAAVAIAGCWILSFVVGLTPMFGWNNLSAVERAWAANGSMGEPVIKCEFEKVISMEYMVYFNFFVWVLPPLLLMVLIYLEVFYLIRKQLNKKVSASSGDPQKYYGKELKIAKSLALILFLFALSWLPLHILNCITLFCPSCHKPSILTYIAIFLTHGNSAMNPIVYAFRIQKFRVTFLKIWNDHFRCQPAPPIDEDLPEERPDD
The experiment in a line: Inhibition of [3H]DPCPX binding to human adenosine A1 receptor expressed in CHO cells; (n=3 - 6). Type of assay: cell-based. The method, boiled down:
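Membranes from human A1-transfected CHO cells, pretreated with adenosine deaminase 3 IU/ml for 30 min at 37 °C. 50 µg protein incubated 120 min at 25 °C in 50 mM Tris HCl pH 7.4 with 1 nM [³H]DPCPX and 6–8 concentrations of test ligand. Nonspecific binding defined with 10 µM CHA. Separated by GF/B filtration, counted by scintillation. Ki via Cheng–Prusoff.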

Assay [2] concerns the target T2, Adenosine receptor A1 (Homo sapiens) (UniProt P30542).
T2 sequence (whole entry): T1 sequence (P30542 whole entry)
In words: Percent inhibition [3H]DPCPX binding to human adenosine A1 receptor expressed in CHO cells; (n=3 - 6). Format: cell-based. Also noted: concentration or dose not given beside the values. To be noted: concentration not given here.

In assay [3] the target is T3, Adenosine receptor A2a (Homo sapiens, UniProt P29274). In words: Percent inhibition of [3H]ZM-241385 binding to human adenosine 2Aa receptor expressed in CHO cells; (n=3 - 6). Format: cell-based. Set-up: concentration or dose not given beside the values. To be noted: concentration not given here.
In assay [4] the target is T3, Adenosine receptor A2a. The experiment in a line: Inhibition of [3H]ZM-241385 binding to human adenosine A2a receptor expressed in CHO cells; (n=3 - 6). Format: cell-based. The method, boiled down:
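Membranes from human A2A-transfected CHO cells, pretreated with adenosine deaminase. 50 µg protein incubated 60 min at 4 °C in 50 mM Tris HCl, 10 mM MgCl₂, pH 7.4 with [³H]ZM241385 and 6–8 concentrations of test ligand. Nonspecific binding defined with 1 µM ZM241385. Separated by filtration, counted by scintillation. Ki via Cheng–Prusoff.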

The target of assay [5] is T4, Adenosine receptor A3 (Homo sapiens, UniProt P0DMS8).
T4 sequence (P0DMS8 whole entry): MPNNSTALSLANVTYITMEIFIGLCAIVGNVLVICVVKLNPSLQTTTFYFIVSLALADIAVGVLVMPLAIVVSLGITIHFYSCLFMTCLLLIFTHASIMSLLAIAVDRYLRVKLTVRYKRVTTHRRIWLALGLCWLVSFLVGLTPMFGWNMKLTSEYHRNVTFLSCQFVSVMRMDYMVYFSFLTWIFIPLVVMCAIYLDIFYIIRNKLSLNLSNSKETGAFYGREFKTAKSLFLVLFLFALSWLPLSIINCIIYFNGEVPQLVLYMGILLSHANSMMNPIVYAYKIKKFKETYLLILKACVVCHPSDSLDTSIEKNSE
The experiment in a line: Inhibition of [3H]MRE3008-F20 binding to human adenosine A3 receptor expressed in CHO cells; (n=3 - 6). Type of assay: cell-based.

For assay [6], the target named is T5, Adenosine receptor A2b (Homo sapiens, UniProt P29275).
T5 sequence (P29275 whole entry): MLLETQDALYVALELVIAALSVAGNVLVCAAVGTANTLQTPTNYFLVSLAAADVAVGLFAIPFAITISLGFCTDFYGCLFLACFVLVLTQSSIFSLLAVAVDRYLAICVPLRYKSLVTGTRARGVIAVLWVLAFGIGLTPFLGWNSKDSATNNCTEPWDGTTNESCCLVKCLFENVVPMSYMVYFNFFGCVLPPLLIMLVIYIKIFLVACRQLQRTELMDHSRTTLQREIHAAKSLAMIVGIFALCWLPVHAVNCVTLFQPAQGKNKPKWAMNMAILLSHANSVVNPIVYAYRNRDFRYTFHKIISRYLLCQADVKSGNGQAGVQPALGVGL
In words: Inhibition of 100 nM-NECA stimulation of cAMP levels in human adenosine A2b receptor expressing CHO cells. Format: cell-based. The method, boiled down: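 CHO cells stably transfected with human A2B receptor, grown in DMEM/F12 with 10% FCS and G418, 37 °C. Cells trypsinised and suspended at 1 × 10⁶ cells/assay in pH 7.4 buffer with 2 IU/ml adenosine deaminase and Ro 20-1724. Preincubated 10 min at 37 °C, then challenged with 100 nM NECA. Stopped with cold 6% TCA. cAMP measured by competitive binding to [³H]cAMP with adrenal binding protein. IC50 from sigmoid nonlinear regression.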
In general terms: Cyclic AMP is a second messenger, typically raised through Gs and lowered through Gi signalling.

Assay [7] deals with T6, Adenosine receptor A2b (Homo sapiens) (UniProt P29275).
T6 sequence (whole entry): T5 sequence (P29275 whole entry)
In words: Percent inhibition of human adenosine A2b receptor expressed in CHO cells. Type of assay: cell-based. Also noted: concentration or dose not given beside the values. To be noted: concentration not given here.

Assay [8] concerns the target T4, Adenosine receptor A3. The experiment in a line: Inhibition of cAMP accumulation in human adenosine A3 receptor assay as inhibition of Cl-IB-MECA. Format: functional.
Assay [9] addresses T2, Adenosine receptor A1 (Homo sapiens). The experiment in a line: Percentage inhibition of [3H]DPCPX binding to human adenosine A1 receptor expressed in CHO cells; (n=3 - 6). Type of assay: cell-based. To be noted: concentration not given here.

T3 sequence (P29274 whole entry): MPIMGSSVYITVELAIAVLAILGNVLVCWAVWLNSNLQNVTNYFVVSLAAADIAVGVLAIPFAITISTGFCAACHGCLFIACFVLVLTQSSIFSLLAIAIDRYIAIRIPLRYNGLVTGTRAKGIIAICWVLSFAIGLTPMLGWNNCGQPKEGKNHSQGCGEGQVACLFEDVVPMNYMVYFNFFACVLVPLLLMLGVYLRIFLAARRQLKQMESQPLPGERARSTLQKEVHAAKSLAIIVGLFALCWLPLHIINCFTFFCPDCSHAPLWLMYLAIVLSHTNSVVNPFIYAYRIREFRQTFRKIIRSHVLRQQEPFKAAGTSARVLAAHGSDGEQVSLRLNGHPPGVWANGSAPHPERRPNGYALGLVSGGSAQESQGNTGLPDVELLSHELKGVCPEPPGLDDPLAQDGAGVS

For `c1ccc(CNc2nc3ccccc3c3nn(-c4ccccc4)cc23)cc1`, the Ki is above 1 µM in assay [1], above 1 µM in assay [4] and 0.125 µM in assay [5]. Also, the inhibition in assay [2] worked out at 4%; in [3], 2%; in assay [7], 1%. In addition, the IC50 in assay [6] is above 1 µM.

As for `Oc1nc2ccccc2c2nn(-c3ccc(F)cc3)cc12`, the Ki in [1] is above 1 µM; in assay [4], above 1 µM; in assay [5] it was 0.027 µM. Further, the inhibition in assay [2], in assay [3] and in [7] was 10% each time. The IC50 in assay [6] was above 1 µM.

Regarding `c1ccc(-n2cc3cnc4ccccc4c3n2)cc1`, the inhibition constant Ki was above 1 µM in [1], above 1 µM in assay [4] and 0.212 µM in [5]. Moreover, the inhibition was 5% in assay [2], 3% in assay [3] and 1% in assay [7]. Also, the IC50 in [6] was above 1 µM.

As to `Oc1nc2ccccc2c2nn(-c3ccc(Cl)cc3)cc12`, the Ki is above 1 µM in [1], above 1 µM in [4] and 0.019 µM in [5]. Further, the inhibition in [2] was determined as 4%; in assay [3] it was 1%; in assay [7], 1%. This compound also had a half-inhibitory concentration (IC50) in assay [6] above 1 µM.

For the compound `COc1ccc(-n2cc3c(O)nc4ccccc4c3n2)cc1`, the Ki is above 1 µM in assay [1], above 1 µM in assay [4], 0.016 µM in assay [5] and 0.042 µM in assay [8]. Also, the results for the inhibition in assay [2], in assay [3] and in assay [7] were 1%, 1% and 2%, respectively. In addition, in [6], the IC50 was above 1 µM.

As for `COc1nc2ccccc2c2nn(-c3ccccc3)cc12`, the values for the Ki in assay [1], in assay [4] and in [5] were above 1 µM, above 1 µM and 0.166 µM, respectively. The figures for the inhibition in [2], in assay [3] and in [7] were 16%, 5% and 10%, respectively. This compound came in with an IC50 in assay [6] above 1 µM.

Regarding `Oc1nc2ccccc2c2nn(-c3ccccc3Cl)cc12`, the results for the inhibition constant Ki in [1], in assay [4] and in assay [5] were above 1 µM, above 1 µM and 0.044 µM, respectively. For the same compound, the inhibition is 3% in [2], 1% in assay [3] and 8% in assay [7]. For the same compound, the IC50 in assay [6] is above 1 µM.

With `CCc1ccc(-n2cc3c(O)nc4ccccc4c3n2)cc1`, the inhibition in assay [2] came to 12%; in assay [3], 1%; in assay [7], 13%.

`Sc1nc2ccccc2c2nn(-c3ccccc3)cc12`: the values for the inhibition constant (Ki) in assay [1], in assay [4] and in assay [5] were above 1 µM, above 1 µM and 0.22 µM, respectively. In addition, the inhibition in [2] was 14%; in [3], 8%; in assay [7], 11%. This compound had a half-inhibitory concentration (IC50) in [6] above 1 µM.

Regarding `Cc1ccc(-n2cc3c(O)nc4ccccc4c3n2)cc1`, the inhibition came out at 3% in assay [2], 1% in assay [3] and 2% in assay [7].

In the case of `Cc1ccc(-n2cc3c(=O)[nH]c4ccccc4c3n2)cc1`, the inhibition constant (Ki) in assay [1] and in assay [4] was above 1 µM throughout. In assay [6], this compound gave an IC50 above 1 µM.

As to `Oc1nc2ccccc2c2nn(-c3ccccc3)cc12`, the Ki was above 1 µM in [1], above 1 µM in [4], 0.027 µM in assay [5] and 0.055 µM in assay [8]. Also, the values for the inhibition in assay [3], in [9] and in [7] were 2%, 5% and 1%, respectively. The compound further had a concentration for half-maximal inhibition (IC50) in [6] above 1 µM.

Turning to `CCc1ccc(-n2cc3c(=O)[nH]c4ccccc4c3n2)cc1`, the Ki in assay [1] is above 1 µM; in assay [4], above 1 µM; in assay [5], 0.157 µM. This compound returned an IC50 in [6] above 1 µM.

For orientation: Ki means the dissociation constant of the complex between target and ligand, obtained from inhibition or displacement. The inhibition is the change of the read-out against control, counted positive when it falls. The term IC50 denotes the concentration that gives 50% inhibition.
